Data taken from ChEMBL document CHEMBL4138246, “Natural product inspired library synthesis - Identification of 2,3-diarylbenzofuran and 2,3-dihydrobenzofuran based inhibitors of Chlamydia trachomatis” (Eur J Med Chem, 2018).

Key:
[1] = Cytotoxicity against human HeLa 299 cells assessed as cell viability at 50 uM after 48 hrs by XTT assay relative to control; format: cell-based; settings: for viability at 48 h, 50 µM: HeLa 299 cells, read-out: Activity; for Activity: 48 h, 50 µM
Procedure, shortened: (§1)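 HeLa299 cells are seeded at 7000/well and cultured overnight in RPMI with 10% FBS and 2 mM […] at 37 °C with 5% CO2. The medium is then swapped for phenol red-free DMEM with 0.5% DMSO, with or without compound at 25 and 50, in at least three replicate wells each, for 48 h. XTT with activation reagent is read after 2.5 h at 475 minus 660 nm, blank-corrected, and expressed as % of DMSO control.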

[2] = Cytotoxicity against human HeLa 299 cells assessed as cell viability at 25 uM after 48 hrs by XTT assay relative to control; format: cell-based; settings: read-out: Activity; procedure, shortened: as §1
[3] = Cytotoxicity against human HeLa 299 cells assessed as reduction in cell viability after 48 hrs by XTT assay; format: cell-based; procedure, shortened: as §1
Chlamydia trachomatis [4] = test: Antichlamydial activity against Chlamydia trachomatis serovar L2 454/Bu infected in human HeLa 299 cells assessed as reduction in number of inclusion bodies measured after 44 to 48 hrs by DAPI staining-based HCS assay; format: functional, organism-based
Procedure, shortened: (§2)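 HeLa299 cells are seeded at 15,000/well, cultured overnight at 37 °C with 5% CO2 in RPMI with 10% FBS and 2 mM […], then infected with serovar L2 454/Bu at MOI about 0.3 in HBSS. At 1 h the inoculum is replaced with medium containing 0.5% DMSO and 1:1 serial dilutions of compound over eleven concentrations. After 44–48 h, cells are fixed in methanol for 5 min. Inclusions are stained with rabbit anti-Chlamydia antibody, a FITC secondary, and DAPI. Inclusions over 130 µm² are counted by automated imaging and expressed as % of DMSO-control inclusions. IC50 is from nonlinear regression of at least three independent experiments.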

[5] = Cytotoxicity against human HeLa 299 cells assessed as reduction in cell viability at 25 uM after 48 hrs by XTT assay
Chlamydia trachomatis [6] = test: Antichlamydial activity against Chlamydia trachomatis serovar A […] infected in human HeLa 299 cells assessed as reduction in number of inclusion bodies measured after 44 to 48 hrs by DAPI staining-based HCS assay; format: functional, organism-based
Chlamydia trachomatis [7] = test: Antichlamydial activity against Chlamydia trachomatis serovar L2 infected in human HeLa 299 cells assessed as reduction in number of inclusion bodies measured after 44 to 48 hrs by DAPI staining-based HCS assay; format: functional, organism-based; procedure, shortened: as §2
Chlamydia trachomatis [8] = test: Antichlamydial activity against Chlamydia trachomatis serovar D […] infected in human HeLa 299 cells assessed as reduction in number of inclusion bodies measured after 44 to 48 hrs by DAPI staining-based HCS assay; format: functional, organism-based

| SMILES | viability at 48 h, 50 µM [1] | viability at 48 h, 25 µM [2] | Activity [3] | IC50 (Chlamydia trachomatis [4]; read-out: IC50) | IC50 (Chlamydia trachomatis [4]; read-out: pIC50 (converted)) | Activity [5] | IC50 (Chlamydia trachomatis [6]) | IC50 (Chlamydia trachomatis [7]) | IC50 (Chlamydia trachomatis [8]) | Activity [1] |
| --- | --- | --- | --- | --- | --- | --- | --- | --- | --- | --- |
| Oc1ccc(-c2oc3cc(O)ccc3c2-c2ccc(F)cc2)cc1 | 42% | 105% | Dose-dependent effect |  |  |  |  |  |  |  |
| Oc1ccc(-c2oc3ccccc3c2-c2cccnc2)cc1 | 61% | 79% | Dose-dependent effect |  |  |  |  |  |  |  |
| COc1ccc(-c2oc3ccccc3c2-c2ccc(OC)cc2)cc1 | 94% | 92% |  | 11.6 µM | 11.6 µM |  |  |  |  |  |
| Oc1ccc(-c2oc3ccccc3c2-c2cccc(F)c2)cc1 | < 70% |  |  |  |  | Toxic |  |  |  |  |
| COc1ccc(-c2oc3ccc(F)cc3c2-c2ccc(OC)cc2)cc1 | 99% | 82% |  | 15.2 µM | 15.2 µM |  |  |  |  |  |
| COc1ccc(-c2oc3ccccc3c2-c2ccnc(F)c2)cc1 | 97% | 84% |  | 2 µM | 2.04 µM |  | 1.6 µM | 0.965 µM | 2.04 µM |  |
| Oc1ccc(-c2oc3ccc(F)cc3c2-c2ccc(O)cc2)cc1 | < 70% |  |  |  |  | Toxic |  |  |  |  |
| COc1ccc(-c2oc3cc(OC)ccc3c2-c2ccnc(F)c2)cc1 | 93% | 68% |  | 2.7 µM | 2.73 µM |  | 1.34 µM | 1.81 µM | 2.19 µM |  |
| Oc1ccc(-c2oc3ccc(F)cc3c2-c2ccnc(F)c2)cc1 | 53% | 107% | Dose-dependent effect |  |  |  |  |  |  |  |
| COc1cccc(-c2oc3ccc(F)cc3c2-c2ccc3c(c2)OCO3)c1 | < 70% |  |  |  |  | Toxic |  |  |  |  |
| COc1ccc(-c2oc3ccccc3c2-c2cccnc2)cc1 | 103% | 82% |  | 2.4 µM | 2.44 µM |  | 2.63 µM | 1 µM | 2.44 µM |  |
| Oc1ccc(-c2oc3ccccc3c2-c2ccnc(F)c2)cc1 | 52% | 90% | Dose-dependent effect |  |  |  |  |  |  |  |
| COc1ccc(-c2oc3ccccc3c2-c2cccc(F)c2)cc1 | 84% | 79% |  | 22.1 µM | 22.1 µM |  |  |  |  |  |
| COc1ccc(-c2oc3cc(OC)ccc3c2-c2ccc(F)cc2)cc1 | < 70% |  |  |  |  | Toxic |  |  |  |  |
| Oc1ccc(-c2oc3ccccc3c2-c2ccc(O)cc2)cc1 | 32% | 74% | Dose-dependent effect |  |  |  |  |  |  |  |
| COc1ccc(-c2oc3cc(OC)ccc3c2-c2ccc(C(F)(F)F)cc2)cc1 | 45% | 84% | Dose-dependent effect |  |  |  |  |  |  |  |
| COc1ccc(-c2oc3cc(OC)ccc3c2-c2ccc(OC)cc2)cc1 | 100% | 106% |  | 12.8 µM | 12.8 µM |  |  |  |  |  |
| c1ccc(COc2ccc(-c3oc4ccccc4c3-c3cccnc3)cc2)cc1 | 82% | 76% |  | 15 µM | 15 µM |  |  |  |  |  |

| SMILES | viability at 48 h, 50 µM [1] | viability at 48 h, 25 µM [2] | Activity [3] | IC50 (Chlamydia trachomatis [4]; read-out: IC50) | IC50 (Chlamydia trachomatis [4]; read-out: pIC50 (converted)) | Activity [5] | IC50 (Chlamydia trachomatis [6]) | IC50 (Chlamydia trachomatis [7]) | IC50 (Chlamydia trachomatis [8]) | Activity [1] |
| --- | --- | --- | --- | --- | --- | --- | --- | --- | --- | --- |
| Oc1ccc(-c2oc3cc(O)ccc3c2-c2ccnc(F)c2)cc1 | < 70% |  |  |  |  | Toxic |  |  |  |  |
| COc1ccc(-c2oc3cc(OC)ccc3c2-c2ccc(F)c(F)c2)cc1 | 101% | 96% |  | 27 µM | 27 µM |  |  |  |  |  |
| COc1ccc(-c2oc3ccc(F)cc3c2-c2ccnc(F)c2)cc1 | 103% | 90% |  | 4.2 µM | 4.21 µM |  | 1.84 µM | 4.73 µM | 5.04 µM |  |
| COc1ccc(-c2oc3ccccc3c2-c2ccc(F)c(F)c2)cc1 | 96% | 90% |  | 8.7 µM | 8.73 µM |  |  |  |  |  |
| COc1cccc(C2Oc3ccc(F)cc3C2c2ccc3c(c2)OCO3)c1 (racemic) | 103% | 88% |  | 25.8 µM | 25.8 µM |  |  |  |  |  |
| c1ccc(C2Oc3ccccc3C2c2ccccc2)cc1 (racemic) | 88% | 72% |  | 25.4 µM | 25.4 µM |  |  |  |  |  |
| COc1ccc(C2c3ccc(OC)cc3OC2c2ccccc2)cc1 (racemic) | < 70% |  |  |  |  | Toxic |  |  |  |  |
| COc1cccc(C2Oc3cc(OC)ccc3C2c2ccc(F)c(F)c2)c1 (racemic) | 95% | 93% |  | 1 µM | 0.998 µM |  | 0.079 µM | 0.581 µM | 0.7 µM |  |
| N#Cc1cccc(C2c3ccccc3OC2c2ccccc2)c1 (racemic) | 96% | 90% |  | 25 µM | 25 µM |  |  |  |  |  |
| Fc1cccc(C2c3cc(F)ccc3OC2c2ccccc2)c1 (racemic) | 84% | 83% |  | 24.9 µM | 24.9 µM |  |  |  |  |  |
| COc1cccc(C2Oc3ccc(F)cc3C2c2ccc(F)c(F)c2)c1 (racemic) | 118% | 80% |  | 19.8 µM | 19.9 µM |  |  |  |  |  |
| COc1ccc(C2c3ccc(OC)cc3OC2c2cccc(OC)c2)cc1 (racemic) | 90% | 76% |  | 10.6 µM | 10.6 µM |  |  |  |  |  |
| Fc1ccc(C2c3ccccc3OC2c2ccccc2)cc1F (racemic) | 87% | 75% |  | 27.2 µM | 27.2 µM |  |  |  |  |  |
| COc1ccc2c(c1)OC(c1ccccc1)C2c1ccc(F)c(F)c1 (racemic; 38) |  | 84% |  | 23.4 µM | 23.4 µM |  |  |  |  | 102% |
| COc1ccc2c(c1)OC(c1ccccc1)C2c1ccc(F)c(F)c1 (racemic; 39) |  |  |  |  |  | Toxic |  |  |  | < 70% |
| CC[C@H]1OC(=O)[C@H](C)[C@@H](O[C@H]2C[C@@](C)(OC)[C@@H](O)[C@H](C)O2)[C@H](C)[C@@H](O[C@@H]2O[C@H](C)C[C@H](N(C)C)[C@H]2O)[C@](C)(O)C[C@@H](C)CN(C)[C@H](C)[C@@H](O)[C@]1(C)O [AZITHROMYCIN] |  |  |  |  |  |  |  | 0.727 µM |  |  |
| CC1COc2c(N3CCN(C)CC3)c(F)cc3c(=O)c(C(=O)O)cn1c23 (centres undefined) [OFLOXACIN] |  |  |  |  |  |  |  | 0.666 µM |  |  |
